Compound activity: PubChem BioAssay, Sanford-Burnham Center for Chemical Genomics
LMPTP block = LMPTP phosphatase inhibitors, primary screen, biochemical, fluorescence intensity, uHTS. 360,000 tested, 0.22% active. inhibition, % at 20 µM. recombinant LMPTP-A, OMFP fluorogenic substrate;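 active = compounds that cut the enzyme signal by at least half of the control window in the single-dose screen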
Target sequence (P24666 whole entry, looked up): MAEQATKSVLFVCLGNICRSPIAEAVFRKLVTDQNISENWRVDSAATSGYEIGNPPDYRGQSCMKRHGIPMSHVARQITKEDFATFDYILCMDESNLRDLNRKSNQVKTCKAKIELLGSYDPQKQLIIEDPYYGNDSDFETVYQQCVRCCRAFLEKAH
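Assay system: LMPTP-A, protein tyrosine phosphatase of low molecular weight / Medium: pH 6.0 Bis-Tris buffer with DTT and Triton X-100 / Schedule: 50 min enzyme reaction at room temperature, protected from light / Measured by: endpoint fluorescence intensity from OMFP dephosphorylation / Read-out basis: % inhibition relative to no-enzyme and uninhibited control wells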
STEP block = STEP phosphatase inhibitors, primary screen, biochemical, fluorescence intensity, uHTS. recombinant STEP, OMFP fluorogenic substrate. 360,000 tested, 0.25% active. AID 588621, 2011. inhibition, % at 20 µM. Tyrosine-protein phosphatase non-receptor type 5 (Homo sapiens), P54829;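 active = inhibition at 20 µM, scaled per plate between control wells, above about 37%, limit read from the data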
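material = STEP tyrosine phosphatase | reagent = fluorogenic phosphatase substrate OMFP at 25 µM final | doses = single compound dose of 20 µM, 1% DMSO final | schedule = 20 min reaction, room temperature, in the dark | measured by = fluorescence, 480/540 nm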
SUMO1 PPI mod = modulators of SUMO1 protein-protein interactions, primary screen, biochemical, uHTS. SUMO1 binding to a labelled peptide, TR-FRET, 1 h. inhibition, % at 20 µM. 360,000 tested, 0.33% active. AID 602429, 2012; in the data active = inhibition above about 37%
Target sequence (P63165 whole entry, looked up): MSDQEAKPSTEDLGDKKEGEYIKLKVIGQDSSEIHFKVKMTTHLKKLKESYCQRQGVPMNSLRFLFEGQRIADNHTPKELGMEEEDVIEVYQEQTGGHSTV
DNMT1 block = human DNMT1 methyltransferase inhibitors, primary screen, biochemical, molecular beacon, fluorescence, HinP1I cleavage, uHTS | 360,000 tested, 0.83% active | inhibition (reported as % activation of signal), % at 10 µM | DNA (cytosine-5)-methyltransferase 1 (Homo sapiens), P26358; in the data active = inhibition above about 50%
Scp1 inh = Scp-1 phosphatase inhibitors, primary screen, biochemical, colorimetric, uHTS | Carboxy-terminal domain RNA polymerase II polypeptide A small phosphatase 1 (Homo … | Recombinant Scp1, phosphopeptide, malachite green phosphate absorbance | AID 493091, 2011 | inhibition, % at 20 µM | 340,000 tested, 0.88% active;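 active = inhibition above about 50% at 20 µM, limit read from the data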
Target sequence (Q9GZU7 76-261 limits assumed): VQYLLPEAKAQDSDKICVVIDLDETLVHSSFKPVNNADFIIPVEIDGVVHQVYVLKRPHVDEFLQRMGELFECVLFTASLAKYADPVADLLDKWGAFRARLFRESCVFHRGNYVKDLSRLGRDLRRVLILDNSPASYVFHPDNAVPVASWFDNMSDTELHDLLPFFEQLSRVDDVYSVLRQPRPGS
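assay system = SCP-1 phosphatase catalytic domain, residues 76-261 | buffer or medium = 50 mM Tris acetate pH 5.5, 0.005% Tween-20, 10 mM MgCl2 | incubation = enzyme reaction 45 min at room temperature, colour 5 min, stabilisation 30 min | signal = Phosphate-binding colour reagent, absorbance read at 630 nm | measure = % inhibition at 20 µM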
Scp-1 conf = Scp-1 phosphatase inhibitors, retest, confirmation, biochemical, colorimetric, single concentration; inhibition, % at 20 µM; recombinant SCP-1 catalytic domain, phosphate release, malachite green absorbance; shares compounds with Scp1 inh; AID 540281, 2011; 2,500 tested, 61% active
MG interference = colorimetric readout interference by compounds, confirmation, artefact control for Scp-1 inhibitor project, biochemical, single concentration | shares compounds with Scp1 inh | Colorimetric interference counterscreen, malachite green absorbance 630 nm | apparent inhibition (interference), % at 20 µM | 2,500 tested, under 10 active | AID 540313, 2011;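 note: compounds added after enzyme reaction finished so only phosphate colour detection is probed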
Scp-1 Tm shift = Scp-1 binding by thermal shift, confirmation, orthogonal assay for Scp-1 inhibitor project, biophysical, differential scanning fluorimetry | shares compounds with Scp1 inh | AID 540329, 2011 | Recombinant SCP1, Sypro Orange thermal shift Tm | thermal shift relative to vanadate control, % at 40 µM | 1,500 tested, 25% active;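 active = substances whose mean melting-temperature shift, as a percentage of the reference inhibitor's shift, reaches about 5.3%, limit read from the data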
Each line names hits and unclear results; the compound was inactive in the other large screens (follow-up assays come after a bar, where shown). An excerpt weighted towards active compounds, which were near 1.7% of everything screened.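 Rule for the calls, unless noted: active = inhibition of at least 30% at 20 µM; inactive = the rest.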

O/N=C(/CCc1ccccc1)c1ccc2c(c1)OCCO2	none
N#Cc1c(SCC(=O)Nc2ccc(C(F)(F)F)cc2)sc2c(O)cc(=O)[nH]c12	none
COCC(=O)N/N=C/c1ccc(Sc2nc3ccccc3s2)o1	none
Cc1ccc2nc(Cl)c(C3CC(c4cccs4)=NN3C(=O)CCCC(=O)O)cc2c1 (stereo unspecified)	Scp1 inh 96 | Scp-1 conf 85 | MG interference inactive | Scp-1 Tm shift inactive
CSc1ccccc1NC(=O)c1cc2ncc(Br)cn2n1	Scp1 inh 60.0 | Scp-1 conf 50.3 | MG interference inactive | Scp-1 Tm shift inactive
CCOc1ccc(Nc2ccc(N)c(S(=O)(=O)O)c2)cc1	LMPTP block 74, STEP block 81, SUMO1 PPI mod 37, DNMT1 block 87, Scp1 inh 84 | Scp-1 conf 66 | MG interference inactive | Scp-1 Tm shift 20
O=C(/C=C/c1ccccc1Cl)OCC(=O)N1CCc2ccccc21	none (no result: Scp1 inh)
CC[n+]1c(C)cc(C)n1-c1ccccc1	Scp1 inh 95.2 | Scp-1 conf 91.7 | MG interference inactive | Scp-1 Tm shift inactive
Cc1c(C(=O)O)sc2nc(CSc3ncc(C(F)(F)F)cc3Cl)[nH]c(=O)c12	Scp1 inh 96.7 | Scp-1 conf 48.8 | MG interference inactive | Scp-1 Tm shift inactive
COc1cccc2cc(-c3cc(=O)oc4ccc(OCC(C)=O)cc34)oc12	none
COc1ccc(OCC(=O)NC(=S)Nc2ccc(S(=O)(=O)Nc3cc(C)on3)cc2)cc1	none
CCCC(=O)Nc1ccc2nc(SCC(=O)Nc3nccs3)sc2c1	Scp1 inh 102.1 | Scp-1 conf inactive | MG interference inactive
O=C(CSc1nc2sccc2c(=O)[nH]1)N1CCN(c2ccccc2)CC1	Scp1 inh 109.1 | Scp-1 conf 59.1 | MG interference inactive | Scp-1 Tm shift inactive
NS(=O)(=O)c1ccc(CCNC(=O)c2ccc(Cl)s2)cc1	none
c1ccc(COc2ncnc3c2ncn3CCCNCc2cccs2)cc1	none (no result: Scp1 inh)
O=C(NCC(=O)N1CCN(C(c2ccccc2)c2ccccc2)CC1)c1ccccc1F	none
NC(=O)c1c(NC(=O)C2CC=CCC2C(=O)O)sc2c1CCCCC2 (stereo unspecified)	Scp1 inh 58 | Scp-1 conf 71 | MG interference inactive | Scp-1 Tm shift inactive
COc1cccc(NC(=O)COC(=O)c2ccc(S(=O)(=O)NCc3ccco3)cc2)c1	Scp1 inh 59.9 | Scp-1 conf 70.1 | MG interference inactive | Scp-1 Tm shift inactive
CC1C(C#N)=C(N)OC2=C1C(=O)CC(c1ccccc1)C2 (stereo unspecified)	Scp1 inh 55.4 | Scp-1 conf inactive | MG interference inactive
CC1=CC(C)C2COC(c3ccc[n+](C)c3)C1C2C (stereo unspecified)	Scp1 inh 95.5 | Scp-1 conf inactive | MG interference inactive
CC1(C)CC2(CCO1)C(Nc1ccccc1)=NC(=S)N2c1ccccc1 (stereo unspecified)	none (no result: LMPTP block, STEP block, SUMO1 PPI mod, DNMT1 block)
CCc1nn2c(=O)cc(COc3ccc(NC(=O)c4ccco4)cc3)nc2s1	none
Cc1c(NS(=O)(=O)c2cc(C(=O)NCCN(C)C)ccc2Cl)c(=O)n(-c2ccccc2)n1C	Scp1 inh 73.5 | Scp-1 conf 36.6 | MG interference inactive | Scp-1 Tm shift inactive
Fc1ccc(Sc2ccccc2CNC2=NCCN2)cc1	Scp1 inh 52 | Scp-1 conf 84 | MG interference inactive | Scp-1 Tm shift inactive
CSCCC(N=CC1=C(O)CC(C)(C)CC1=O)C(=O)O (stereo unspecified)	Scp1 inh 73 | Scp-1 conf inactive | MG interference inactive
COc1ccc(C(=O)NCc2nnc(SCC(=O)Nc3ccccc3OC)o2)cc1	none
CCCc1ccc(C(=O)NNC(=O)c2ccc(Cl)cc2)cc1	Scp1 inh 94 | Scp-1 conf 74 | MG interference inactive | Scp-1 Tm shift inactive
COc1ccc2nc(SCC(=O)NN)cc(C)c2c1	Scp1 inh 86.9 | Scp-1 conf inactive | MG interference inactive
CC[n+]1c(/C=C/c2ccc(N(C)C)cc2)ccc2ccccc21	none
O=C(CC1Sc2ccccc2NC1=O)Nc1cccc(C(=O)O)c1 (stereo unspecified)	Scp1 inh 59.9 | Scp-1 conf 36.3 | MG interference inactive | Scp-1 Tm shift inactive
COc1ccc(C(=O)NCc2nnc(SCC(=O)Nc3ccccc3F)o2)cc1	Scp1 inh 52 | Scp-1 conf inactive | MG interference inactive
Cc1ccc2c(c1)C(c1ccccc1)N(C(=O)c1c(F)cccc1Cl)CC(=O)N2 (stereo unspecified)	none
N#Cc1c(SCC(=O)Nc2ccccc2C(F)(F)F)sc2c(O)cc(=O)[nH]c12	none
CC(=O)Nc1ccc(S(=O)(=O)NCCN2CCNC2=O)cc1Cl	none | Scp-1 conf inactive | MG interference inactive
CCOC(=O)CN1C(=O)N[C@@H](c2ccc(Br)cc2)C(C(=O)OC)=C1C	none
Cc1nnc2c(NCCC(C)C)nc3ccccc3n12	none
CC[N+](CC)(CC)CCOc1ccc(/C=C/c2ccccc2)cc1	Scp1 inh 73.7 | Scp-1 conf 50.3 | MG interference inactive | Scp-1 Tm shift inactive
CC1(C(=O)N2CCN(c3ccc([N+](=O)[O-])cc3)CC2)CC1(Cl)Cl (stereo unspecified)	none
